High-throughput results: PubChem, several laboratories
NR3A LBD binder: NR3A (human) ligand-binding domain modulation | NR3A LBD differential scanning fluorimetry, Tm shift; 0% = protein alone, 100% = glycine-bound protein | Tm shift relative to glycine control, % at 25 µM | 2.5% of 340,000 active | AID 1259313;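 active = melting temperature shift of at least 10% of the positive control shift, at one fixed dose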
ATG4B inhibitor: inhibitors of human ATG4B cysteine protease | Q9Y4P1 | ATG4B cleavage of LC3-PLA2, NBD-HPC fluorescence, 1 h | inhibition, % at 8.33 µM | 0.51% of 340,000 active; in the data active = inhibition above about 40%
NadD inh: inhibitors of Staphylococcus aureus NadD. AID 602399. 0.78% of 360,000 active. purified NadD enzyme, colorimetric absorbance read-out. inhibition, % at 20 µM; in the data active = inhibition above about 26%
SENP1 FRET inh: blocks the human SENP1 SUMO protease catalytic domain. AID 624204. recombinant SENP1 catalytic domain, CyPet-SUMO1-YPet FRET cleavage. Q9P0U3. inhibition, % at 10 µM. 0.21% of 360,000 active;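 active = inhibition at least 30% at 10 µM, raw YFP signal under a set limit, fluorescence ratio 0.5 to 1.5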;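 note: 0% = enzyme with DMSO and 100% = no enzyme wells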
Target sequence (Q9P0U3 419-644 limits assumed): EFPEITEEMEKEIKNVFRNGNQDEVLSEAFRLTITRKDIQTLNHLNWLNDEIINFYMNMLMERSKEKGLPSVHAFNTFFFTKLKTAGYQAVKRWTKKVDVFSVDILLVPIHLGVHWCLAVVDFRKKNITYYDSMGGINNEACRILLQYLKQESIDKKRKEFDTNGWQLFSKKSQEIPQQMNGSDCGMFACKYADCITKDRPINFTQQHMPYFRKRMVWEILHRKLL
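System: Recombinant human SENP1 catalytic domain, His6-tagged | Incubation: Enzyme reaction for 50 min at room temperature, dark | Medium: Tris pH 8 with BME, BSA, NP40 and catalase | Also added: 25 nM SUMO1 FRET substrate | Compound: 10 µM single point, 0.5% DMSO | Measured by: FRET fluorescence in CFP and YFP emission channels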
UCH37 inh: inhibitors of human deubiquitinating enzyme UCH37; 0.33% of 330,000 active; purified proteasome/UCH37, Ub-AMC cleavage fluorescence; inhibition, % (concentration not given with the values); AID 588478; Q9Y5K5;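 active = mean inhibition over replicate wells above about 20%, limit read from the data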;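 note: 0% = compound-free wells with enzyme and 100% = wells lacking proteasome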
Target sequence (Q9Y5K5 whole entry, looked up): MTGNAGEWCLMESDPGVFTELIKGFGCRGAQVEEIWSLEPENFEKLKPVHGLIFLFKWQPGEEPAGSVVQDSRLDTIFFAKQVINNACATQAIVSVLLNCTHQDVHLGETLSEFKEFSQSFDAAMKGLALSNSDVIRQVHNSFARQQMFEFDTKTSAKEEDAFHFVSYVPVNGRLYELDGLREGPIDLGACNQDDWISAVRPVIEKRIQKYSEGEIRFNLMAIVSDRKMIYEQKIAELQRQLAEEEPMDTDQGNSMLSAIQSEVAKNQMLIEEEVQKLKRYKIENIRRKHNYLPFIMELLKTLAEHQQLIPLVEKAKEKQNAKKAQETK
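Material: Human UCH37 enzyme supplied as purified proteasome complex | Schedule: 30 min preincubation with enzyme, 25 min cleavage at room temperature | Detection: AMC fluorescence 355/460 nm | Measure: % inhibition of Ub-AMC cleavage fluorescence | Controls: Wells without proteasome as full block, compound-free enzyme plus substrate as uninhibited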
* hit, by the source's call; i = inactive; . = no result shown. Sampled rows, rich in hits. Any-hit rate of the full collection: about 3.6%.

SMILES	NR3A LBD binder	ATG4B inhibitor	NadD inh	SENP1 FRET inh	UCH37 inh
Cc1noc(C)c1S(=O)(=O)Nc1ccc(C(=O)Nc2ccc(OC(F)(F)F)cc2)cc1	12*	-4	-9	1	4
COc1ccc2oc(C(=O)Nc3ccccn3)c(C)c2c1	0	-2	-5	-8	-13
COc1ccccc1-c1ccc(C=NO)o1	.	.	.	.	1
Nc1scc2c(C(=O)NN=Cc3ccc(Cl)cc3)nn(-c3ccccc3)c(=O)c12	.	.	.	.	9
COc1ccc(C=NNC(=S)Nc2cccc(C(=O)O)c2)cc1OC	.	.	.	.	15
O=C(COc1ccc(C=NNC(=O)c2ccccc2)cc1)Nc1ccc([N+](=O)[O-])cc1	.	.	.	.	3
OC[C@@H]1[C@@H](c2ccc(Cl)cc2)C(c2cccc(Cl)c2)=NN1c1ccccc1	31*	-1	10	-29	i
NC(=S)NN=Cc1ccccc1OC(=O)/C=C/c1ccccc1	.	.	.	.	0
Cc1cccc(NC(=O)CSc2nnc(NC(=O)CN3CCCCC3)s2)c1	.	.	.	.	1
COc1ccc(Cl)cc1NC(=O)CC(C)=NNC(=O)Cc1ccccc1	.	.	.	.	-1
O=C(c1cc(COc2cccc(C(F)(F)F)c2)on1)N1CCCC1	.	.	3	3	.
CC(C)c1c(C(=O)NN=Cc2ccncc2)nnn1-c1nonc1N	.	.	.	.	2
Cc1ccc2[nH]c(C)c(/C=C/c3cc[n+](C)cc3)c2c1	2	-6	17	-24	22*
Cc1ccc(NC(=O)Nc2ccc(Cl)c(Cl)c2)nc1	12*	4	-5	1	1
CC(C)CNS(=O)(=O)c1ccc(S(=O)(=O)N2CCCN(Cc3ccccc3)C2)cc1	13*	-12	-10	1	1
Brc1ccc(Nc2ncnc3[nH]ncc23)cc1	26*	4	-2	-1	-1
CC(=NNc1nc2ccccc2s1)c1ccc2c(c1)OCO2	.	.	.	.	6
O=C(N/N=C/c1ccncc1)c1sc2ccccc2c1Cl	13*	-5	7	3	.
CCc1nnc(NC(=O)c2cccc(S(=O)(=O)N3CCN(c4ccccc4)CC3)c2)s1	-7	-14	15	-6	0
COc1ccc(C)cc1NC(=O)Nc1cccc(C)c1	1	-9	0	0	2
O=[N+]([O-])c1cc(S(=O)(=O)Nc2cccc(C(F)(F)F)c2)ccc1-n1nnc2ccccc21	19*	12	0	2	2
NS(=O)(=O)c1ccc(Nc2nc3ccccc3nc2NS(=O)(=O)c2cccc([N+](=O)[O-])c2)cc1	32*	-4	4	-12	13
C/C(=N\NC(=O)c1csc(C)c1C)c1ccc(C)s1	15*	-3	-2	3	.
NC(=NOC(=O)c1ccc(Cl)cc1)c1ncc([N+](=O)[O-])s1	.	.	.	.	5
CCC(C)[C@H](NC(=O)OC(C)(C)C)C(=O)NN=CC1=Cc2ccccc2OC1 (stereo not given in full)	.	.	.	.	-84
SMILES	NR3A LBD binder	ATG4B inhibitor	NadD inh	SENP1 FRET inh	UCH37 inh
C=CCNC(=S)NNC(=O)C(CCC(C)C)CC(C)(C)O (stereo not given)	-2	-5	-2	-4	31*
O=C(/C=C/c1cccc(F)c1)Nc1ccc(S(=O)(=O)N2CCOCC2)cc1	37*	-14	-1	3	6
CC(OC(=O)c1cccc(S(=O)(=O)Nc2cccc(C(F)(F)F)c2)c1)C(=O)Nc1ccc2c(c1)OCCO2 (stereo not given)	26*	15	5	2	5
CSc1nc(N(CCO)CCO)c2sc3nc(-c4ccco4)c4c(c3c2n1)CCC4	-2	0	80*	9	-27
CC(=O)c1cccc(NC(=O)/C=C/c2ccc([N+](=O)[O-])s2)c1	10*	-21	-4	-30	3
O=C(CSc1nc(-c2ccccc2)c(-c2ccccc2)[nH]1)Nc1ccc2c(c1)OCO2	13*	11	12	-4	-11
O=C(N/N=C/c1ccc(OCc2ccccc2)cc1)c1cccs1	21*	-7	6	-1	.
CC(=NNc1nc(C(C)(C)C)cs1)c1ccc(O)cc1	.	.	.	.	3
S=C(Nc1ccc(Oc2ccccc2)cc1)NC1CCCC1	0	10	-4	-1	0
N#Cc1c(NC(=S)NC(=O)c2ccccc2)sc2c1CCCC2	12*	-8	4	0	2
COC(=O)C(C)n1cnc2c(cnn2-c2ccc(Cl)cc2)c1=O (stereo not given)	0	-4	4	2	30*
O=C(NN=C/C=C/c1ccccc1)c1cc(C2CC2)[nH]n1	.	.	.	.	7
COc1ccc(NC(=O)CSc2ncn(-c3ccccc3)n2)cc1Cl	28*	3	-9	1	4
CC(=O)Nc1ccc(NC(=O)CSc2ncnc3sc(C)c(C)c23)cc1	-3	-1	3	-1	1
CSc1nncc(C(C)=NO)n1	.	.	.	.	3
CC(C)CNC(=O)c1cccc(NC(=O)c2ccc(NC(=O)c3ccco3)cc2)c1	23*	-5	6	1	0
Cc1ccc(-c2c(C(=O)NN=Cc3c[nH]c4ccccc34)nnn2-c2nonc2N)cc1	.	.	.	.	-48
CCOc1ccc(C=NNc2cc(C)nc(N3CCOCC3)n2)cc1	.	.	.	.	6
CC(C)(C)c1ccc(-c2nnc(SC3CCOC3=O)n2Cc2ccccc2)cc1 (stereo not given)	13*	-17	11	1	6
CN(C)C=Nc1ncnc2c1cnn2-c1ccc(C(F)(F)F)cn1	.	.	.	.	0
C/C(=N\NC(=O)c1ccc(Br)cc1)C1C(=O)c2ccccc2C1=O	14*	30	2	2	.
CCOC(=O)NN=Cc1ccc(OC(=O)c2ccco2)cc1	.	.	.	.	0
COc1ccc(NC(=S)Nc2cccc(Cl)c2)cc1OC	-3	10	-2	0	1
Cc1csc(N)n1	1	-1	2	-3	21*
O=C(O)c1ccccc1NN=Cc1cc(Br)cc(Br)c1O	.	.	.	.	9
SMILES	NR3A LBD binder	ATG4B inhibitor	NadD inh	SENP1 FRET inh	UCH37 inh
CC(/C=C/c1ccc(N(C)C)cc1)=N\N=C1\NC(=O)CC(C(=O)Nc2ccccc2)S1 (stereo not given)	-1	5	49*	-24	.
Cc1ccc(S(=O)(=O)N=C2C=C(C3C(=O)CC(C)(C)CC3=O)C(=O)c3ccccc32)cc1	.	.	.	.	9
O=C(O)c1[nH]c2ccccc2c1C(c1cc(Br)ccc1O)c1c(C(=O)O)[nH]c2ccccc12	11*	34	12	-2	4
Clc1ccc(Cc2noc(CN3CCN(c4ccccc4)CC3)n2)c(Cl)c1	2	-8	-8	0	5
Cc1[nH]n(-c2ccc(Cl)cc2)c(=O)c1C=Nc1ccc(S(=O)(=O)N2CCOCC2)cc1	32*	-11	0	1	11
CC(=O)c1ccc(NC(=O)CSc2nc3nn(-c4ccccc4)c(=O)c-3c3n2CCCCC3)cc1	0	-8	14	1	5
CC[C@@H]1CC=C[C@H]2[C@H]1C(=O)N(Cc1ccccc1)[C@H]2c1ccc(C(F)(F)F)cc1	12*	-2	5	0	1
Cc1[nH]c2ccccc2c1C=NNC(=S)NCc1ccccc1	.	.	.	.	-1
COc1ccc(OC)c(C=NN2CCN(c3ccc(Cl)cc3)CC2)c1	.	.	.	.	2
CC(=NO)c1ccc(Cl)cc1Cl	.	.	.	.	6
